Only some compounds are listed: those with a hit (about 1.8% of all), similar ones and a draw of the others.
NPY Y2 blocker = NPY-Y2 receptor antagonists, primary screen, cell-based. Neuropeptide Y receptor type 2 (Homo sapiens), P49146. NPY-Y2 expressing cells, antagonist mode. inhibition, % at 2.7 µM. hit rate 0.99% among 140,000; in the data active = inhibition above about 17%;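 also: 0% = vehicle with agonist challenge and 100% = reference antagonist with challenge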
Target sequence (P49146 whole entry, looked up): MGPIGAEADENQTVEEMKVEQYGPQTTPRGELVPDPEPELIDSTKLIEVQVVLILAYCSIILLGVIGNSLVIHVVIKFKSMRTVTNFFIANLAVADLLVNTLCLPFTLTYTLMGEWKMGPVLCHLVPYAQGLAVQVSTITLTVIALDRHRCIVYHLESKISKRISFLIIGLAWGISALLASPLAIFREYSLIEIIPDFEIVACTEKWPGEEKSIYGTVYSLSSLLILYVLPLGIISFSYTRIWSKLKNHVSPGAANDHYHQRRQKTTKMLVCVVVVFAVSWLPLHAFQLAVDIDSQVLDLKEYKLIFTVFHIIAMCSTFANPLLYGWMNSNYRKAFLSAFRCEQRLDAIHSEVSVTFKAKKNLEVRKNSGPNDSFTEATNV
NPY-Y1 antag = NPY-Y1 receptor antagonists, primary screen, cell-based; Neuropeptide Y receptor type 1 (Homo sapiens), P25929; HEK293-CNG Y1 cells, membrane potential fluorescence; NPY at EC95, then isoproterenol; inhibition, % at 3.6 µM; hit rate 1% among 200,000;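 active = inhibition above the campaign mean inhibition of all tested compounds plus 3 SD, cut at about 20% in these data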;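 also: 0% = DMSO wells given NPY plus isoproterenol and 100% = isoproterenol alone without NPY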
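Material: HEK293 Y1/CNG channel cell line; also added: NPY (25 nM), isoproterenol (1 µM), Ro 20-1724 (25 µM); doses: one concentration, 3.6 µM, in 0.4% DMSO; schedule: compound incubation 1 h at room temperature, readout 45 min post-stimulation; technique: membrane potential fluorescence; measure: fluorescence ratio normalized to % inhibition between controls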
NPY-Y2 PAM-ag = NPY-Y2 potentiators or agonists, primary screen, cell-based. cells expressing NPY-Y2, potentiator/agonist read-out. Neuropeptide Y receptor type 2 (Homo sapiens), P49146. hit rate 0.45% among 220,000. activation, % at 3.6 µM; in the data active = activation above about 27%;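 also: cells stimulated with NPY near EC25 plus isoproterenol at EC100; 0% = vehicle plus submaximal agonist and 100% = vehicle plus saturating agonist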
NPY1 pot ag = NPY-Y1 receptor potentiators or agonists, primary screen, cell-based. Neuropeptide Y receptor type 1 (Homo sapiens), P25929. NPY-Y1 expressing cells, potentiator/agonist activation. activation, % at 3.6 µM. hit rate 0.37% among 220,000. AID 1304, 2008; in the data active = activation above about 33%, passing the limit was not always enough;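 also: cells stimulated with NPY at EC10 then isoproterenol at EC100; 0% = low agonist plus stimulus and 100% = saturating agonist plus stimulus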
* = called active by the depositor; x = not tested or not shown.

SMILES | NPY Y2 blocker | NPY-Y1 antag | NPY-Y2 PAM-ag | NPY1 pot ag
c1ccc(CNc2nc(CN3CCOCC3)nc3scc(-c4ccccc4)c23)cc1 | 19* | 27* | -17 | -30
CNc1nc(Nc2ccc(Br)cc2)nc(N)c1[N+](=O)[O-] | 1 | 3 | 7 | 22
CCCCc1ccc(NC(=O)CSC2=C(C#N)C(c3ccco3)C3=C(CCCC3=O)N2)cc1 (stereo not given) | -2 | -14 | 98* | 99*
COc1ccc(CCNC(=O)c2cc(-c3cc(Cl)ccc3O)n[nH]2)cc1OC | x | x | 9 | 7
Cc1cccc(C)c1NC(=O)COC(=O)c1cccnc1 | x | 2 | 6 | 15
CCOC(=O)c1ccccc1NC(=O)CSc1nc(N)cc(=O)[nH]1 | x | x | 7 | 8
Cn1c(N)c(C(=O)COC(=O)CCCc2c[nH]c3ccccc23)c(=O)n(C)c1=O | 20* | 30* | -29 | -45
Cn1c2ccccc2c(=O)c2c(=O)n(C3CCCCC3)c(-c3cccs3)nc21 | 1 | 5 | 1 | -1
COc1ccccc1NC(=O)C1=C(C)NC2=C(C(=O)CCC2)C1c1ccc2c(c1)OCO2 (stereo not given) | 2 | -3 | -16 | -19
O=C1CCC(C(=O)N(Cc2ccco2)C2(C(=O)NC3CCCC3)CCCCC2)N1 (stereo not given) | 23* | 22* | 6 | -26
O=C(NC(Cc1ccccc1)c1nc2ccccc2[nH]1)c1ccc(Cl)c([N+](=O)[O-])c1 (stereo not given) | 0 | -4 | 40* | 47*
O=C(/C=C/c1ccco1)Nc1ccccc1C(=O)Nc1cccc(C(=O)O)c1 | x | x | 43* | 48*
O=C(Nc1nc2ccccc2s1)C1CCN(S(=O)(=O)c2cc([N+](=O)[O-])ccc2Cl)CC1 | x | x | 82* | 80*
CCC(C)(C)n1nnnc1C(c1ccncc1)N1CCN(c2cccc(OC)c2)CC1 (stereo not given) | 4 | 13 | -3 | -14
Cc1ccc2c(c1)N(CC(=O)NCc1cccs1)C(=O)CO2 | 2 | 0 | -1 | -16
COc1ccc2c(c1)c(CC(=O)Nc1ccccc1OC)c(C)n2C(=O)c1ccc(Cl)cc1 | 18* | 20* | -13 | -27
COc1ccc(C2C(C(=O)Nc3cc(OC)c(OC)c(OC)c3)c3ccccc3C(=O)N2C)cc1OC (stereo not given) | x | 3 | -3 | 5
C=CCN=c1scc(-c2ccc(F)cc2)n1/N=C/c1ccccn1 | 6 | -12 | 33* | 60*
COc1cc(Cl)c(C)cc1NC(=O)CSc1nnc(CCC(=O)O)c(=O)[nH]1 | x | 3 | -8 | 0
CCOC(=O)c1sc(NC(=O)CN2C(=O)NC3(CCCCCCC3)C2=O)c(C(=O)OCC)c1C | x | x | 102* | 68*
Cc1cccc(C)c1NC(=O)C[N+](C)(C)CC(O)COc1cccc2ccccc12 (stereo not given) | x | -10 | 66* | 98*
Cc1ccc2[nH]c(=O)c(-c3nc4cc(C)ccn4c3NCc3ccco3)cc2c1 | 7 | -2 | 33* | 31
N#C/C(=N\Nc1ccc([N+](=O)[O-])cc1)C(=N)N1CCOCC1 | x | x | -1 | -1
COc1ccc(-c2c3c(=O)n(C)c(=O)n(C)c3cn2-c2cc(OC)ccc2OC)cc1 | 13 | 21* | -25 | -22
CCC(Sc1nc2ccccc2o1)C(=O)O (stereo not given) | x | 21* | -38 | -13
SMILES | NPY Y2 blocker | NPY-Y1 antag | NPY-Y2 PAM-ag | NPY1 pot ag
O=C(NC1CCCCC1)C(c1ccc(F)cc1)N(Cc1ccco1)C(=O)Cn1nnc2ccccc21 (stereo not given) | 36* | 23* | 1 | -17
CC(C)(C)NCC(O)COc1ccccc1C(=O)CCc1ccccc1 (stereo not given) | 10 | -16 | 102* | 103*
CCOC(=O)CSc1nc2ccc(NC(=O)CSc3nnnn3Cc3ccccc3)cc2s1 | -3 | -14 | 99* | 104*
Cc1ccc(NCc2nnc(SCc3ccc(C#N)cc3)n2Cc2ccco2)c(C)c1 | 0 | 1 | 9 | 14
O=C1C=C(NCc2ccc(Cl)c(Cl)c2)CC1 | -1 | 2 | 12 | 8
COc1cc(/C=C2\SC(=Nc3ccc(O)cc3)NC2=O)cc(OC)c1O | x | 8 | -2 | 9
NS(=O)(=O)c1cccc(NS(=O)(=O)c2ccc(/C=C/C(=O)OCC(=O)c3ccccc3)cc2)c1 | x | -5 | 22 | 30
COc1ccc(CNC(=O)C(C#N)c2nc3ccccc3nc2N2CCN(C)CC2)cc1 (stereo not given) | 18* | 11 | -13 | -17
COc1ccccc1NS(=O)(=O)c1cc(NC(=O)Nc2ccccc2)ccc1N1CCCCC1 | 1 | -9 | 46* | 58*
CC(O)CNCc1ccc(-c2ccccc2)cc1 (stereo not given) | 8 | 6 | 0 | 1
O=C(CSCc1nc2ccccc2[nH]1)N1CCN(c2ccc(F)cc2)CC1 | -2 | -6 | 13 | -4
C#CCn1cc(/C=N/Nc2nc3ccccc3[nH]2)c2ccccc21 | -1 | -8 | 49* | 45*
CC(C)(C)C(=O)N1CCN(c2nc3ccccc3o2)CC1 | x | 1 | -10 | 15
OC(CNCCc1ccc(C(F)(F)F)cc1)COc1ccc2ccccc2c1 (stereo not given) | 12 | 3 | -11 | -32
COc1ccccc1OCC(O)Cn1c(=N)n(Cc2ccccc2)c2ccccc21 (stereo not given) | 39* | 27* | -26 | -55
CCOc1ccccc1/C=C(/NC(=O)c1ccccc1)C(=O)NC(C)c1ccccc1 (stereo not given) | 4 | -2 | -9 | 12
FC(F)(F)COc1ccc(-c2nnc(SCc3ccccc3)o2)cn1 | x | x | 0 | -33
CCOc1ccc(-n2c(SCc3ccc([N+](=O)[O-])cc3)nnc2-c2ccccc2)cc1 | 149* | 66* | -15 | -79
COc1ccc(N2CCN(c3oc(COc4ccccc4Cl)nc3C#N)CC2)cc1 | 25* | 42* | -25 | -22
CC(C)Cc1nc2oc3c(N4CCN(CCO)CC4)ncnc3c2c2c1CCCC2 | 17* | 9 | 3 | -10
O=C1OC(c2ccccc2)/C(=C(/O)c2ccccc2)C1=O (stereo not given) | 5 | 0 | 62* | 103*
CCc1nc2ccc(F)cc2c(C(=O)NC2CCCCC2C)c1C (stereo not given) | 29* | 35* | -53 | -82
CC1=[N+](C)c2ccc3ccccc3c2C1(C)C | 22* | 27* | -32 | -71
Clc1ccc(COn2c(-c3ccccc3)nc3ccccc32)cc1 | 37* | 54* | -77 | -111
CCCCNc1cc(C)nc(NCc2ccccc2)n1 | 29* | 31* | 0 | -36
Cc1cccc[n+]1CCCCCCCCCC[n+]1ccccc1C | x | 0 | -3 | 0
CNC(=S)N(CCc1c(C)[nH]c2ccc(C)cc12)Cc1cccs1 | x | -9 | 31* | 43*
CCCc1[nH][nH]c(=O)c1C(c1cccc(Cl)c1)C(C#N)C#N (stereo not given) | 58* | 50* | -8 | -29
CCCC(=O)NCc1ccncc1 | x | 1 | 1 | 1
CS(=O)(=O)c1[nH]nc(-c2ccccc2)c1C#N | x | x | -5 | 6
